Results from ChEMBL document CHEMBL4004805, “Tacrine-resveratrol fused hybrids as multi-target-directed ligands against Alzheimer's disease” (Eur J Med Chem, 2017).
pEC50, pIC50, pKd: −log10 of the molar value. Active and inactive are the calls of the source. The rule behind the calls is not given here.

Assays:
[1] = biological target: Cholinesterase (Homo sapiens) (UniProt P06276); assay: Inhibition of butyrylcholinesterase isolated from human plasma at 10 uM using butyrylthiocholine as substrate preincubated for 5 mins followed by substrate addition measured every 2 mins by Ellman's method
Outline: (§1)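 Buffer was 0.1 M potassium phosphate, pH 7.4, with DTNB and enzyme (10 µL of 2.0 units/mL stock) in a 100 µL mix. Substrate was iodide salt (20 µL of 0.01 M). Inhibitor range 10-3–10-9 M. Absorbance rise read at 412 nm, 37 °C. Each concentration run in triplicate. IC50 is the concentration giving 50% loss of activity. Screening done at 10 µM before IC50 work.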

[2] = tested on: HepG2; assay: Hepatotoxicity against human HepG2 cells assessed as decrease in cell viability at 5 to 50 uM after 24 hrs by MTT assay; type: toxicity, cell-based; details: hepg2, 24 h
Outline: (§2)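 HepG2 cells in high-glucose DMEM with 10% FBS were seeded at 8 x 10^3 cells/well, then exposed to 0–50 µM compound for 24 h in serum-free medium. MTT (0.1 mg/mL) was added for 20 min at 37 °C in the dark, formazan dissolved in Tris-HCl/5% Triton X-100, absorbance read at 570 nm. Viability as % of control; mean ± SE, four experiments at least in quadruplicate.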

[3] = biological target: T1, Acetylcholinesterase (Homo sapiens, UniProt P22303); assay: Inhibition of acetylcholinesterase isolated from human red blood cells at 10 uM using acetylthiocholine as substrate preincubated for 5 mins followed by substrate addition measured every 2 mins by Ellman's method; outline: as §1
[4] = Neurotoxicity against Wistar rat primary cerebellar granule neurons assessed as decrease in cell survival at 25 to 50 uM after 24 hrs by MTT assay; type: toxicity, cell-based; details: primary cerebellar granule neuron
[5] = biological target: Amyloid-beta precursor protein (Homo sapiens) (UniProt P05067); assay: Inhibition of amyloid beta 42 (unknown origin) self aggregation at 50 uM by ThT-based fluorometric method relative to control
Outline: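 Pretreated Aβ42 (50 µM final) was incubated at 30 °C in 10 mM phosphate buffer pH 8.0 with 10 mM NaCl, with or without inhibitor (50 µM). Samples were then diluted in 50 mM glycine-NaOH pH 8.5 containing 1.5 µM ThT. Fluorescence (ex 446/em 490 nm) was scanned for 300 s, plateau values averaged minus ThT background, giving % inhibition.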

[6] = Antioxidant activity of the compound assessed as DPPH radical scavenging activity after 30 mins; type: functional
Outline: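 DPPH (0.2 mM solution) was mixed 1:1 in methanol with compound (10-3–10-6 M). After 30 min at laboratory temperature, absorbance was read at 517 nm. Triplicates per concentration; EC50 is the concentration giving a 50% decrease in DPPH activity.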

[7] = biological target: T1, Acetylcholinesterase; assay: Inhibition of acetylcholinesterase isolated from human red blood cells using acetylthiocholine as substrate preincubated for 5 mins followed by substrate addition measured every 2 mins by Ellman's method; outline: as §1
[8] = biological target: Acetylcholinesterase (Electrophorus electricus, UniProt O42275); assay: Displacement of propidium iodide from electric eel AChE by spectrofluorometric method
Outline: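 Back-titration of a preformed EeAChE (2 µM)–propidium iodide (8 µM) complex in 1.0 mM Tris-HCl pH 8.0, with inhibitor added stepwise (final 8–56 µM; methanol stock). Fluorescence read at 635 nm, excitation 535 nm. Blanks were run for propidium alone, inhibitor plus propidium, and enzyme alone. KD derived by the Taylor–Lappi treatment, taking propidium KD = 0.7 µM.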

[9] = Neurotoxicity against Wistar rat primary cerebellar granule neurons assessed as decrease in cell survival at 5 uM after 24 hrs by MTT assay; type: toxicity, cell-based; details: primary cerebellar granule neuron
Outline: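 Cerebellar granule neurons came from 7-day-old Wistar rat pups, plated on poly-L-lysine in BME with 10% FBS and 25 mM KCl. Cytosine arabinoside (10 µmol/L) was added at 16 h. At 7 DIV, cells were moved to serum-free medium and exposed to 0–50 µM compound for 24 h. Survival was read by MTT at 570 nm as % of control; mean ± SE, four experiments at least in quadruplicate.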

[10] = Hepatotoxicity against human HepG2 cells assessed as cell viability at 5 to 50 uM after 24 hrs by MTT assay relative to control; type: toxicity, cell-based; details: read-out: Activity; outline: as §2
[11] = biological target: Cholinesterase (Homo sapiens) (UniProt P06276); assay: Inhibition of butyrylcholinesterase isolated from human plasma up to 100 uM using butyrylthiocholine as substrate preincubated for 5 mins followed by substrate addition measured every 2 mins by Ellman's method; outline: as §1
[12] = tested on: Astrocyte; assay: Immunomodulatory activity in LPS-induced Wistar rat primary astrocytes assessed as decrease in iNOS expression at 10 to 50 uM after 24 hrs by Western blot method; type: functional, cell-based
Outline: (§3)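 Rat primary microglia or astrocytes were exposed 24 h to LPS with compound (0–50 µM), then lysed; protein was measured by Lowry. Immunoblots used anti-iNOS, anti-TREM2 or anti-MRC1 with GAPDH as loading control, read by ECL and densitometry. Values are % of LPS alone; mean ± SE of 3 experiments.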

[13] = tested on: Microglia; assay: Antineuroinflammatory activity against LPS-induced Wistar rat primary microglia cells assessed as decrease in nitrite production after 24 hrs by Griess method; type: functional, cell-based
Outline: (§4)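 Microglia (shaken off) and astrocytes (trypsinized remainder) came from newborn Wistar rat cortical mixed glia grown 10–13 days. Cells were co-treated 24 h with LPS and compound (10–50 µM). Nitrite in the medium was measured by Griess reaction (sulfanilamide 5 mM, NEDA 40 mM) against a NaNO2 standard curve. Mean ± SE of 3 experiments, each at least in quadruplicate.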

[14] = Neurotoxicity against Wistar rat primary cerebellar granule neurons assessed as decrease in cell survival at 5 to 50 uM after 24 hrs by MTT assay; type: toxicity, cell-based; details: primary cerebellar granule neuron
[15] = tested on: Primary glial cell; assay: Immunomodulatory activity in LPS-induced Wistar rat primary glial cells assessed as decrease in iNOS mRNA expression after 24 hrs; type: functional, cell-based
[16] = tested on: Primary glial cell; assay: Immunomodulatory activity in LPS-induced Wistar rat primary glial cells assessed as decrease in MRC1 expression at 10 to 50 uM after 24 hrs by Western blot method; type: functional, cell-based; outline: as §3
[17] = tested on: Primary glial cell; assay: Immunomodulatory activity in LPS-induced Wistar rat primary glial cells assessed as decrease in TREME2 expression after 24 hrs by Western blot method; type: functional, cell-based; outline: as §3
[18] = tested on: Primary glial cell; assay: Immunomodulatory activity in LPS-induced Wistar rat primary glial cells assessed as decrease in TREME2 mRNA expression after 24 hrs; type: functional, cell-based
[19] = tested on: Astrocyte; assay: Antineuroinflammatory activity against LPS-induced Wistar rat primary astrocytes assessed as decrease in nitrite production after 24 hrs by Griess method; type: functional, cell-based; outline: as §4
[20] = tested on: Microglia; assay: Immunomodulatory activity in LPS-induced Wistar rat primary microglia cells assessed as decrease in iNOS expression at 10 to 50 uM after 24 hrs by Western blot method; type: functional, cell-based; outline: as §3

T1 sequence (P22303 whole entry): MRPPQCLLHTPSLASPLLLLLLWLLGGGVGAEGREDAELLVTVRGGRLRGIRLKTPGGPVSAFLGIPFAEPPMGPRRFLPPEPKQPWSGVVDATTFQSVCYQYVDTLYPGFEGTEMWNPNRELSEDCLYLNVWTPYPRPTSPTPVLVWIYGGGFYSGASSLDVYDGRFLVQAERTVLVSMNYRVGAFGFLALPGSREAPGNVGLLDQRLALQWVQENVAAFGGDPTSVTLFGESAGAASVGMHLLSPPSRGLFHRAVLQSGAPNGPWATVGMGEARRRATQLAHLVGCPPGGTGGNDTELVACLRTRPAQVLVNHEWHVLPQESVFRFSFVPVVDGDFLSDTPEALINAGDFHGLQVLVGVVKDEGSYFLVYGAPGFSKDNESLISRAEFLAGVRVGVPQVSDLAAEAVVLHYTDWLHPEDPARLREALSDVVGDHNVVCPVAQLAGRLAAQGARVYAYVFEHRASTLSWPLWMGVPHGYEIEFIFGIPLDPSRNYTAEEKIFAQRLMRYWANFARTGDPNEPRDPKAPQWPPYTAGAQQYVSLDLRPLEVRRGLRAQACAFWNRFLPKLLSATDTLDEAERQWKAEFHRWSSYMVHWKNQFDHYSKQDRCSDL
Sequence of Cholinesterase (Homo sapiens) (P06276 whole entry): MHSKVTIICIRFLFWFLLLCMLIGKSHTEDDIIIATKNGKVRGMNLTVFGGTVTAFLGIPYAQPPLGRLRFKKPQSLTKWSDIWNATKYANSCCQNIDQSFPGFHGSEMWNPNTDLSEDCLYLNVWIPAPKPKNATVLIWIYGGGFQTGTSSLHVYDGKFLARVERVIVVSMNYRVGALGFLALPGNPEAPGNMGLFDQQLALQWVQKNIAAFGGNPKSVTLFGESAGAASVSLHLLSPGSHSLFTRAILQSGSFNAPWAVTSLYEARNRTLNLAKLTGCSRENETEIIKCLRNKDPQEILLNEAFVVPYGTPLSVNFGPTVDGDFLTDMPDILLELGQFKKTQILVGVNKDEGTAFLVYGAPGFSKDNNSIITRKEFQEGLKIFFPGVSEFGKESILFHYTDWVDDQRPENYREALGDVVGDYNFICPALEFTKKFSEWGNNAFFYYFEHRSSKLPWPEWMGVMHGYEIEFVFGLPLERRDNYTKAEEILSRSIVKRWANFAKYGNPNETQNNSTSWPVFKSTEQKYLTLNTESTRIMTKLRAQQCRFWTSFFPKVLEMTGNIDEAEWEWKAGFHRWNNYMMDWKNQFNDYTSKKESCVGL
Sequence of Amyloid-beta precursor protein (Homo sapiens) (P05067 whole entry): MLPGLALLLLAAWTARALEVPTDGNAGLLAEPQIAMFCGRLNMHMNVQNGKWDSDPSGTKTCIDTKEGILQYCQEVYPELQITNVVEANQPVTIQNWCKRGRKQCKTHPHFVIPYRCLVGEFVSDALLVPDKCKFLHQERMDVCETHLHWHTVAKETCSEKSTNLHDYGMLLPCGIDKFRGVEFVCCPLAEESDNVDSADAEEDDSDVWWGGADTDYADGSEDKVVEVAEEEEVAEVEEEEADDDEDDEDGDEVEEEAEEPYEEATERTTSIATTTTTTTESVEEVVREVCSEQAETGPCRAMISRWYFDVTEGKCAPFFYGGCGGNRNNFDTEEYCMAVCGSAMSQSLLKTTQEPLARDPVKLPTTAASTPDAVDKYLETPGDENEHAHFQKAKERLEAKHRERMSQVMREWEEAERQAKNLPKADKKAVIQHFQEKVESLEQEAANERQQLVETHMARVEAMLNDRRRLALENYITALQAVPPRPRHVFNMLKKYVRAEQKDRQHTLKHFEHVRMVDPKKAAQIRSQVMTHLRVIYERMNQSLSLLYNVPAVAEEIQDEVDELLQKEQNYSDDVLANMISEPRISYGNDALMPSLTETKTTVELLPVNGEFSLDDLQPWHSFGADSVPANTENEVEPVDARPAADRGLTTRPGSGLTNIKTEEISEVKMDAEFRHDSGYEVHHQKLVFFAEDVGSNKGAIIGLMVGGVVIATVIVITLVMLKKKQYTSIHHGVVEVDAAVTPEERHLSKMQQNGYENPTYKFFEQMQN
Sequence of Acetylcholinesterase (Electrophorus electricus, UniProt O42275) (O42275 whole entry): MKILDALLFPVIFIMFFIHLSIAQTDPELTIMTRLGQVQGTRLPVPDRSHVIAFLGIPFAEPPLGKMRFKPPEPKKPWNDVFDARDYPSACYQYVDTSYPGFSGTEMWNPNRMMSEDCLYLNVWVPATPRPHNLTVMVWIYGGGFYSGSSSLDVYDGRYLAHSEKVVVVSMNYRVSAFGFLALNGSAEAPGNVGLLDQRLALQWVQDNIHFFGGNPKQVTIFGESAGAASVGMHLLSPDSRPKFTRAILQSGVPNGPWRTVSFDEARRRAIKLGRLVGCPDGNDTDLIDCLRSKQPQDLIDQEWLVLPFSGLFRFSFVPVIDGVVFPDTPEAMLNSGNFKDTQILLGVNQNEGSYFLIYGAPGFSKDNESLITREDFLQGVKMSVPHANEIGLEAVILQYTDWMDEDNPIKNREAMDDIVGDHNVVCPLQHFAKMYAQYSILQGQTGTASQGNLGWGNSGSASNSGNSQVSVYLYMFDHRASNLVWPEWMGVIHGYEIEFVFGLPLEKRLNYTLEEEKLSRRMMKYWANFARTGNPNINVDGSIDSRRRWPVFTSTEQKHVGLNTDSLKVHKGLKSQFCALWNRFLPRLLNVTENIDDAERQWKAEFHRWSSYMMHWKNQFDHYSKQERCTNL

SMILES | inhibition [1] | Activity [2] | inhibition [3] | inhibition [5] [%] | pEC50 [6] | pIC50 [7] | Activity [9] | other results
COc1cc(/C=C/c2ccc(Nc3c4c(nc5ccccc35)CCCC4)cc2)cc(OC)c1 | inactive | Toxic | inactive | – | – | – | – | Activity [4]: Toxic
COc1ccc2nc3c(c(N)c2c1)CCCC3 | – | – | – | < 5 | – | – | – | –
Cc1c(C)c2c(c(C)c1O)CCC(C)(C(=O)O)O2 (stereo unspecified) [TROLOX] | – | – | – | – | 4.79 | – | – | –
COc1cc(CCc2ccc(Nc3c4c(nc5cc(Cl)ccc35)CCCC4)cc2)cc(OC)c1 | inactive | Toxic | – | 17.6 | 3.81 | 6.10 | Toxic | pKd [8]: 5.14
COc1cc(/C=C/c2ccc(Nc3c4c(nc5ccc(OC)cc35)CCCC4)cc2)cc(OC)c1 | inactive | Toxic | inactive | – | – | – | Toxic | –
COc1cc(/C=C/c2ccc(Nc3c4c(nc5cc(Cl)ccc35)CCCC4)cc2)cc(OC)c1 | inactive | – | inactive | 21.6 | – | – | Toxic | viability at 24 h, up to 50 µM [10]: 70%
Oc1ccc(/C=C/c2cc(O)cc(O)c2)cc1 [RESVERATROL] | – | Non-Toxic | inactive | 30 | 4.59 | – | – | inhibition [11]: inactive
COc1cc(CCc2ccc(Nc3c4c(nc5ccccc35)CCCC4)cc2)cc(OC)c1 | inactive | Toxic | – | – | – | 4.85 | Toxic | –
Oc1cc(O)cc(CCc2ccc(Nc3c4c(nc5cc(Cl)ccc35)CCCC4)cc2)c1 | inactive | Toxic | – | 37.3 | < 2.30 | 5.89 | – | Activity [4]: Toxic
COc1cc(CCc2ccc(Nc3c4c(nc5ccc(OC)cc35)CCCC4)cc2)cc(OC)c1 | inactive | Toxic | inactive | – | – | – | Toxic | –
Oc1cc(O)cc(/C=C/c2ccc(Nc3c4c(nc5cc(Cl)ccc35)CCCC4)cc2)c1 | inactive | Toxic | – | 31.2 | < 2.30 | 5.06 | – | Activity [12]: Active; Activity [13]: Dose-dependent effect; Activity [14]: Non-Toxic; Activity [15]: Active; Activity [16]: Active; Activity [17]: Dose-dependent effect; Activity [18]: Active; Activity [19]: Dose-dependent effect; Activity [20]: Active
CC(=O)N[C@@H](CS)C(=O)O [ACETYLCYSTEINE] | – | – | – | – | 4.55 | – | – | –
